Experiments:
Mus musculus [1] = assay: Toxicity in nude athymic mouse at 4 mg/kg, iv; type: organism-based; design: dose 4 mg/kg, route intravenous; conditions: in vivo
Mus musculus [2] = assay: Toxicity in nude athymic mouse at 1 mg/kg, iv; type: organism-based; design: dose 1 mg/kg, route intravenous; conditions: in vivo
NCI-H460 = assay: Inhibition of human H460 cell growth; type: functional, cell-based
How it was run: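 H460 cells grown in RPMI-1640 with 10% FCS, seeded in duplicate in log phase. Drug from DMSO stock added 24 h after seeding for 1 h exposure. Cells counted 72 h later by Coulter counter. IC50 is the concentration giving 50% growth decrease versus untreated control; mean ± SD of at least three experiments.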

[3] = biological target: T1, DNA topoisomerase 1 (Homo sapiens) (UniProt P11387); assay: Activity against human Top1-mediated DNA cleavage after 10 mins; type: functional
T1 sequence (whole entry): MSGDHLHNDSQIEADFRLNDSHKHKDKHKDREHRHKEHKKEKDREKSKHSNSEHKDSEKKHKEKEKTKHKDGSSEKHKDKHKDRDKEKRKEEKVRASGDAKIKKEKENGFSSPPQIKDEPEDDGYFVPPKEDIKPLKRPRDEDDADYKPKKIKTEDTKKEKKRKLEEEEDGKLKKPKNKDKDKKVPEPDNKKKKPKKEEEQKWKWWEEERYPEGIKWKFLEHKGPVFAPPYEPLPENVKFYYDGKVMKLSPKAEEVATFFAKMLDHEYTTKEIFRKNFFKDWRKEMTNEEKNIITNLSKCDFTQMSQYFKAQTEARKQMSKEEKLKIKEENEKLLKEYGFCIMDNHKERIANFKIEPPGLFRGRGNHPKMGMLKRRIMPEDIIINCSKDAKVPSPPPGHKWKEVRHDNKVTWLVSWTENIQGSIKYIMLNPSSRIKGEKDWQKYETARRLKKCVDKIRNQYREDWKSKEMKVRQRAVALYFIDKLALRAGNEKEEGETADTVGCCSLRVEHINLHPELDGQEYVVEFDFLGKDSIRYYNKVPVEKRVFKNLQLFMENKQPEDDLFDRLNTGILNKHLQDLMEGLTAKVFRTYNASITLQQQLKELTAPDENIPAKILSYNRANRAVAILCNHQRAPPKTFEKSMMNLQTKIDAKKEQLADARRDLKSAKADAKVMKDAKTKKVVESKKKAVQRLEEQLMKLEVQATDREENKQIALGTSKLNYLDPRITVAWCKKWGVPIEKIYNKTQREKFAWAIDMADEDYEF
How it was run: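 Purified full-length human recombinant top1 from GST-tagged yeast expression (640 ng per reaction), 3′-end-labelled 751-bp SV40 DNA fragment, pH 7.6 Tris buffer with 150 mM KCl, 5 mM MgCl2. 30 min at 37 °C, then 0.6 M NaCl added to reverse cleavage. Cleavage bands on denaturing gel quantified by phosphorimaging as cleaved/uncleaved radioactivity ratio, relative to 30 min level (100%).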

MKN-28 [4] = assay: Antitumor activity against human MKN28 cell line xenografted in nude athymic mouse at 15 mg/kg, po measured as body weight loss; type: functional
How it was run: (§1)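 Nude athymic mice bearing MKN-28 human gastric carcinoma xenografts, from tumor fragments inoculated on both flanks at day 0. Oral treatment started when tumors were just palpable (day 3-4). Body weight loss (%) and toxicity were recorded per dose group, with toxicity given as a count over 4 mice.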

Mus musculus [5] = assay: Toxicity in nude athymic mouse at 9 mg/kg, po; type: organism-based; design: dose 9 mg/kg, route oral; conditions: in vivo; how it was run: as §1
MKN-28 [6] = assay: Antitumor activity against human MKN28 cell line xenografted in nude athymic mouse at 15 mg/kg, po measured as log10 of cell kill to reach 1000 mm3 tumor volume; type: functional
Mus musculus [7] = assay: Toxicity in nude athymic mouse at 5 mg/kg, po; type: organism-based; design: dose 5 mg/kg, route oral; conditions: in vivo; how it was run: as §1
MKN-28 [8] = assay: Antitumor activity against human MKN28 cell line xenografted in nude athymic mouse at 9 mg/kg, po measured as body weight loss; type: functional; how it was run: as §1
MKN-28 [9] = assay: Antitumor activity against human MKN28 cell line xenografted in nude athymic mouse at 5 mg/kg, po measured as tumor volume inhibition relative to control; type: functional
How it was run: (§2)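 MKN-28 human gastric carcinoma tumor fragments inoculated on both flanks of nude athymic mice at day 0. Oral dosing began when tumors were just palpable (day 3-4). Read-out was tumor volume inhibition (%) of treated over control animals, 20 days after the last treatment. Groups of 4 mice.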

MKN-28 [10] = assay: Antitumor activity against human MKN28 cell line xenografted in nude athymic mouse at 9 mg/kg, po measured as tumor volume inhibition relative to control; type: functional; how it was run: as §2
MKN-28 [11] = assay: Antitumor activity against human MKN28 cell line xenografted in nude athymic mouse at 5 mg/kg, po measured as log10 of cell kill to reach 1000 mm3 tumor volume; type: functional
MKN-28 [12] = assay: Antitumor activity against human MKN28 cell line xenografted in nude athymic mouse at 15 mg/kg, po measured as tumor volume inhibition relative to control; type: functional; how it was run: as §2
MKN-28 [13] = assay: Antitumor activity against human MKN28 cell line xenografted in nude athymic mouse at 5 mg/kg, po measured as body weight loss; type: functional; how it was run: as §1
Mus musculus [14] = assay: Toxicity in nude athymic mouse at 15 mg/kg, po; type: organism-based; design: dose 15 mg/kg, route oral; conditions: in vivo; how it was run: as §1
MKN-28 [15] = assay: Antitumor activity against human MKN28 cell line xenografted in nude athymic mouse at 9 mg/kg, po measured as log10 of cell kill to reach 1000 mm3 tumor volume; type: functional
Mus musculus [16] = assay: Toxicity in nude athymic mouse at 1 mg/kg, po; type: organism-based; design: dose 1 mg/kg, route oral; conditions: in vivo
Mus musculus [17] = assay: Toxicity in nude athymic mouse at 2 mg/kg, po; type: organism-based; design: dose 2 mg/kg, route oral; conditions: in vivo
MKN-28 [18] = assay: Antitumor activity against human MKN28 cell line xenografted in nude athymic mouse at 4 mg/kg, po measured as body weight loss; type: functional
MKN-28 [19] = assay: Antitumor activity against human MKN28 cell line xenografted in nude athymic mouse at 1 mg/kg, po measured as body weight loss; type: functional
MKN-28 [20] = assay: Antitumor activity against human MKN28 cell line xenografted in nude athymic mouse at 2 mg/kg, po measured as log10 of cell kill to reach 1000 mm3 tumor volume; type: functional
MKN-28 [21] = assay: Antitumor activity against human MKN28 cell line xenografted in nude athymic mouse at 2 mg/kg, po measured as body weight loss; type: functional
MKN-28 [22] = assay: Antitumor activity against human MKN28 cell line xenografted in nude athymic mouse at 4 mg/kg, po measured as tumor volume inhibition relative to control; type: functional
How it was run: (§3)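 Tumour fragments implanted on both flanks of nude athymic mice at day 0. Dosing iv or po started when tumours were just palpable (day 3-4). Tumour volume inhibition (%) is treated over control, 20 days after last treatment.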

Mus musculus [23] = assay: Toxicity in nude athymic mouse at 4 mg/kg, po; type: organism-based; design: dose 4 mg/kg, route oral; conditions: in vivo
MKN-28 [24] = assay: Antitumor activity against human MKN28 cell line xenografted in nude athymic mouse at 1 mg/kg, po measured as tumor volume inhibition relative to control; type: functional; how it was run: as §3
MKN-28 [25] = assay: Antitumor activity against human MKN28 cell line xenografted in nude athymic mouse at 4 mg/kg, po measured as log10 of cell kill to reach 1000 mm3 tumor volume; type: functional
MKN-28 [26] = assay: Antitumor activity against human MKN28 cell line xenografted in nude athymic mouse at 1 mg/kg, po measured as log10 of cell kill to reach 1000 mm3 tumor volume; type: functional
MKN-28 [27] = assay: Antitumor activity against human MKN28 cell line xenografted in nude athymic mouse at 2 mg/kg, po measured as tumor volume inhibition relative to control; type: functional; how it was run: as §3

With `CC[C@@]1(O)C(=O)OCc2c1cc1n(c2=O)Cc2c-1nc1ccccc1c2/C=N/CCCN(CCCCNC(=O)OC(C)(C)C)C(=O)OC(C)(C)C` the Activity (Mus musculus [1]) was “Non-toxic”, the Activity (Mus musculus [2]) was “Non-toxic” and the IC50 (NCI-H460) was 0.015 µM.

In the case of `CC[C@@]1(O)C(=O)OCc2c1cc1n(c2=O)Cc2c-1nc1ccccc1c2CNCCCNCCCCNCCCN`, the IC50 (NCI-H460) is reported as 1.43 µM and the Activity [3] is reported as 60%.

`CC[C@@]1(O)C(=O)OCc2c1cc1n(c2=O)Cc2c-1nc1ccccc1c2/C=N\OCCNC(=O)OC(C)(C)C` gave an IC50 (NCI-H460) of 0.084 µM.

`CC[C@@]1(O)C(=O)OCc2c1cc1n(c2=O)Cc2cc3c(CN(C)C)c(O)ccc3nc2-1` [TOPOTECAN] was tested, and the Activity (MKN-28 [4]) was 8%, the Activity (Mus musculus [5]) was “Non-toxic” and the Activity (MKN-28 [6]) was 2.1. The Activity (Mus musculus [7]) was “Non-toxic”, the Activity (MKN-28 [8]) was 0% and the inhibition in vivo at 5 mg/kg (MKN-28 [9]) was 80%. It also gave an inhibition in vivo at 9 mg/kg (MKN-28 [10]) of 91%, an Activity (MKN-28 [11]) of 1.3 and an inhibition in vivo at 15 mg/kg (MKN-28 [12]) of 98%. The Activity (MKN-28 [13]) was 0%, the Activity (Mus musculus [14]) was “Non-toxic” and the Activity (MKN-28 [15]) was 1.7.

Work on `CCc1c2c(nc3ccc(O)cc13)-c1cc3c(c(=O)n1C2)COC(=O)[C@]3(O)CC` [7-ETHYL-10-HYDROXYCAMPTOTHECIN] yielded an IC50 (NCI-H460) of 0.08 µM.

`CC[C@@]1(O)C(=O)OCc2c1cc1n(c2=O)Cc2c-1nc1ccccc1c2/C=N\OCCN(CCCCNC(=O)OC(C)(C)C)C(=O)OC(C)(C)C` gave an IC50 (NCI-H460) of 1.15 µM.

For `CC[C@@]1(O)C(=O)OCc2c1cc1n(c2=O)Cc2c-1nc1ccccc1c2/C=N\OCCN(CCCCN(CCCNC(=O)OC(C)(C)C)C(=O)OC(C)(C)C)C(=O)OC(C)(C)C`, the IC50 (NCI-H460) was 1.06 µM.

`CC[C@@]1(O)C(=O)OCc2c1cc1n(c2=O)Cc2c-1nc1ccccc1c2CN(CCCN(CCCCN(CCCNC(=O)OC(C)(C)C)C(=O)OC(C)(C)C)C(=O)OC(C)(C)C)C(=O)OC(C)(C)C` showed an IC50 (NCI-H460) of 3.27 µM.

In the case of `CC[C@@]1(O)C(=O)OCc2c1cc1n(c2=O)Cc2c-1nc1ccccc1c2/C=N/CCCN(CCCCN(CCCNC(=O)OC(C)(C)C)C(=O)OC(C)(C)C)C(=O)OC(C)(C)C`, the Activity (Mus musculus [16]) is reported as “Non-toxic”, the Activity (Mus musculus [17]) is reported as “Non-toxic” and the Activity (MKN-28 [18]) is reported as 7%. It also gave an Activity (MKN-28 [19]) of 5%, an Activity (MKN-28 [20]) of 0.5 and an Activity (MKN-28 [21]) of 1%. The inhibition in vivo at 4 mg/kg (MKN-28 [22]) was 72%, the Activity (Mus musculus [23]) was “Non-toxic” and the IC50 (NCI-H460) was 0.029 µM. For the same molecule, the inhibition in vivo at 1 mg/kg (MKN-28 [24]) was 28%, the Activity (MKN-28 [25]) was 1 and the Activity (MKN-28 [26]) was 0.1. It also gave an inhibition in vivo at 2 mg/kg (MKN-28 [27]) of 62%.

`CC[C@@]1(O)C(=O)OCc2c1cc1n(c2=O)Cc2c-1nc1ccccc1c2/C=N\OCCNCCCCNCCCN` showed an IC50 (NCI-H460) of 1.07 µM and an Activity [3] of 60%.

Work on `CC[C@@]1(O)C(=O)OCc2c1cc1n(c2=O)Cc2c-1nc1ccccc1c2CNCCCN(CCCCN(CCCNC(=O)OC(C)(C)C)C(=O)OC(C)(C)C)C(=O)OC(C)(C)C` yielded an IC50 (NCI-H460) of 1.4 µM.

For `CC[C@@]1(O)C(=O)OCc2c1cc1n(c2=O)Cc2c-1nc1ccccc1c2/C=N\OCCNCCCCN`, the IC50 (NCI-H460) was 1.16 µM and the Activity [3] was 60%.

Molecule `CC[C@@]1(O)C(=O)OCc2c1cc1n(c2=O)Cc2c-1nc1ccccc1c2/C=N\OCCCNC(=O)OC(C)(C)C` has an IC50 (NCI-H460) of 0.3 µM.

`CC[C@@]1(O)C(=O)OCc2c1cc1n(c2=O)Cc2c-1nc1ccccc1c2/C=N\OCCCN` gave an IC50 (NCI-H460) of 1.77 µM.

— ChEMBL document CHEMBL1146009, “Synthesis and cytotoxic activity of polyamine analogues of camptothecin” (J Med Chem, 2006)
